Among the data in ChEMBL document CHEMBL2390916, “Low molecular weight dual inhibitors of factor Xa and fibrinogen binding to GPIIb/IIIa with highly overlapped pharmacophores” (Eur J Med Chem, 2013) are IC50 and Ki values, retold here.

Test [1] deals with Integrin alpha-IIb/beta-3 (Homo sapiens, UniProt P05106+P08514). Nature of the test: Displacement of biotinylated fibrinogen from human glycoprotein 2b/3a receptor after 2 hrs by chemiluminescence assay. Type of test: protein-complex assay. The essentials:
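Solid-phase competitive binding: purified human GPIIb/IIIa coated overnight at 4 °C in Tris buffer pH 7.4 with 1 mM Ca2+, Mg2+, Mn2+; blocked with 1% BSA. Serially diluted inhibitor plus biotinylated human fibrinogen, 2 h rt; peroxidase anti-biotin antibody 1 h, chemiluminescent read.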

The target of another test is Coagulation factor X (Homo sapiens, UniProt P00742). Nature of the test: Inhibition of F10a (unknown origin) using S-2222 as substrate incubated for 15 mins prior to substrate addition measured every 10 secs by spectrophotometric analysis. The essentials: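 Inhibitor 0.5–100 µM (from 10 mM DMSO stocks) preincubated with enzyme in HBSA buffer 15 min, 25 °C; A405 read every 10 s. Triplicate, three inhibitor × two substrate concentrations; Ki from initial linear rates via Cheng–Prusoff, averaged.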

The next test concerns the target Prothrombin (Homo sapiens, UniProt P00734). Nature of the test: Inhibition of thrombin (unknown origin) using S-2238 as substrate incubated for 15 mins prior to substrate addition measured every 10 secs by spectrophotometric analysis.
The target in a further test is Trypsin (Homo sapiens, UniProt P07477+P07478+P35030). The experiment in a line: Inhibition of trypsin (unknown origin) using S-2222 as substrate incubated for 15 mins prior to substrate addition measured every 10 secs by spectrophotometric analysis. Type of test: protein assay. The essentials:
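Trypsin at 0.5 nkat/mL final with S-2222 at 50 and 100 µM final. Inhibitor 0.5–100 µM, diluted from 10 mM DMSO stocks, preincubated 15 min at 25 °C with enzyme in HBSA buffer before substrate; absorbance at 405 nm every 10 s. Triplicate at three inhibitor and two substrate levels; Ki from initial rates (Cheng–Prusoff), averaged.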

Chain of Coagulation factor X (P00742 41-179 limits assumed): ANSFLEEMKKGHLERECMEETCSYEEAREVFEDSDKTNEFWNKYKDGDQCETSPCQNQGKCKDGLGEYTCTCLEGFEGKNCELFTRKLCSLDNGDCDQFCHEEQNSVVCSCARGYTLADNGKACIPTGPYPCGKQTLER
Chain of Coagulation factor X (P00742 235-488 limits assumed): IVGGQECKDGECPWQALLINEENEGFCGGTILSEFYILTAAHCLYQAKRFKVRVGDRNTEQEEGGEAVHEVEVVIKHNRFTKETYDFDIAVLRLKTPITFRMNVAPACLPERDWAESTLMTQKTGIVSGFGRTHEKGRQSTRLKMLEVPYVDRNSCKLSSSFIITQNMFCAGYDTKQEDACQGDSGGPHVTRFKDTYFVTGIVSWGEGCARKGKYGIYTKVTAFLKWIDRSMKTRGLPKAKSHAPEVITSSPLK
Chain of Integrin alpha-IIb/beta-3 (P05106 27-788 limits assumed): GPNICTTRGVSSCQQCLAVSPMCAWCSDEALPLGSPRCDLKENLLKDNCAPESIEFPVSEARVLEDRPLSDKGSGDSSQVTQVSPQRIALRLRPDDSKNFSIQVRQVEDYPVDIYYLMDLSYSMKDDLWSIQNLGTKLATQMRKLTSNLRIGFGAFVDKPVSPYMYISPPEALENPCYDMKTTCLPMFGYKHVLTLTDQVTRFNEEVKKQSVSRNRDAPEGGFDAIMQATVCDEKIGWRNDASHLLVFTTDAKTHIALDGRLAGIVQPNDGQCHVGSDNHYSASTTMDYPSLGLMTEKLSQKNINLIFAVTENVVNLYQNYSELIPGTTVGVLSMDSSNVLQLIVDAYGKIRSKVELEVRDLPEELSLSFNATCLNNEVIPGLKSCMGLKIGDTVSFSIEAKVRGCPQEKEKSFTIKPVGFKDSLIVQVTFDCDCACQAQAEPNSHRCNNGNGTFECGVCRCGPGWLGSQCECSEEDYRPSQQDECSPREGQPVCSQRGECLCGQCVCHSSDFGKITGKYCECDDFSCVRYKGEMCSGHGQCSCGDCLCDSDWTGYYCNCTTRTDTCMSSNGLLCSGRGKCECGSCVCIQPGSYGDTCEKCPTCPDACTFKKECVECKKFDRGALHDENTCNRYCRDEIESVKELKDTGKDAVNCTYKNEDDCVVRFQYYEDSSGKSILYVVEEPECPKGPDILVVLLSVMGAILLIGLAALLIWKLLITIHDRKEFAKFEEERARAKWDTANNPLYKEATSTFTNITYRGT
Chain of Integrin alpha-IIb/beta-3 (P08514 32-887 limits assumed): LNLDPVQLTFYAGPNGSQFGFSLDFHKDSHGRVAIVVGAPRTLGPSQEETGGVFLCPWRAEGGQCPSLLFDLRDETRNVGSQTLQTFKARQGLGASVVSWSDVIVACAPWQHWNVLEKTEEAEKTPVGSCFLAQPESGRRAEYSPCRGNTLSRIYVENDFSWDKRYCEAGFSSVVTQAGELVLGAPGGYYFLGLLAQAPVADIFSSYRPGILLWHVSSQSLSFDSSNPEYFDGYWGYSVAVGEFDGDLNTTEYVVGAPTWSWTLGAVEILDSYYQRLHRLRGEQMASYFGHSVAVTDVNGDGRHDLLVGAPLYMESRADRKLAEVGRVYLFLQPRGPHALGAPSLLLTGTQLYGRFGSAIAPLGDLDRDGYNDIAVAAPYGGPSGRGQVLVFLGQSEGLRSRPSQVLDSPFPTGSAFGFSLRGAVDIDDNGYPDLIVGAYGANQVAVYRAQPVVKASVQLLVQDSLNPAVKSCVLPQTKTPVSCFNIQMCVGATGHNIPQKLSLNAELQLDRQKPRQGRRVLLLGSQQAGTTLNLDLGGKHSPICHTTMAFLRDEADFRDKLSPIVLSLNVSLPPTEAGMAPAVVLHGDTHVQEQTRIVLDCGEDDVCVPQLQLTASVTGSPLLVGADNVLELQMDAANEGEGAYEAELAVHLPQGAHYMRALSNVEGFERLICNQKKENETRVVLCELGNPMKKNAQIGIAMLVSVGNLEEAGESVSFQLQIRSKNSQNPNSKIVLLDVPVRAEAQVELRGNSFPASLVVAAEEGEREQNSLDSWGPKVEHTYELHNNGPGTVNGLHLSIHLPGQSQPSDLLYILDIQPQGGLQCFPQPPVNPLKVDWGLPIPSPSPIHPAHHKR
Chain of Integrin alpha-IIb/beta-3 (P08514 891-1039 limits assumed): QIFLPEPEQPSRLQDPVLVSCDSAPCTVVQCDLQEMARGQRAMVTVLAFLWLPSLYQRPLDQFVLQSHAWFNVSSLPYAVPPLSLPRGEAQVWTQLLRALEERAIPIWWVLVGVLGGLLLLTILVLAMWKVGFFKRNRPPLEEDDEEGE

With `O=C(NC[C@@H]1CN(c2ccc(N3CCC(C(=O)O)CC3)cc2)C(=O)O1)c1ccc(Cl)s1`, the IC50 in test [1] was over 300 µM.
In test [1], `O=C(NC[C@H]1CN(c2ccc(N3CCC(C(=O)O)CC3)cc2)C(=O)O1)c1ccc(Cl)s1` yielded an IC50 of over 300 µM.
Turning to `CCOC(=O)C1CCN(c2ccc(N3C[C@H](CNC(=O)c4cnc(N)s4)OC3=O)cc2)CC1.O=C(O)C(F)(F)F`, the Ki on Coagulation factor X is 54.4 µM; at Prothrombin, over 100 µM; on Trypsin it was over 100 µM. In addition, the IC50 in test [1] was over 300 µM.
Regarding `Nc1ncc(C(=O)NC[C@H]2CN(c3ccc(N4CCC(C(=O)O)CC4)cc3)C(=O)O2)s1.O=C(O)C(F)(F)F`, the Ki at Coagulation factor X is 48.8 µM; at Prothrombin, over 100 µM; at Trypsin it was over 100 µM. This compound displayed an IC50 in test [1] of 78.4 µM.
Take `CCOC(=O)C1CCN(c2ccc(N3C[C@@H](CNC(=O)c4cnc(N)s4)OC3=O)cc2)CC1.O=C(O)C(F)(F)F`: the figures for the Ki on Coagulation factor X, on Prothrombin and at Trypsin were 111 µM, over 100 µM and over 100 µM, respectively. In test [1], the IC50 is over 300 µM.
In the case of `Nc1ncc(C(=O)NC[C@@H]2CN(c3ccc(N4CCC(C(=O)O)CC4)cc3)C(=O)O2)s1.O=C(O)C(F)(F)F`, the Ki on Coagulation factor X was 88.2 µM; at Prothrombin, over 100 µM; on Trypsin, over 100 µM. The compound further returned an IC50 in test [1] of 16.8 µM.
Take `CCOC(=O)C1CCCN(c2ccc(N3C[C@H](CNC(=O)c4cnc(N)s4)OC3=O)cc2)C1.O=C(O)C(F)(F)F` (stereo partly specified): the Ki was 49.3 µM on Coagulation factor X, over 100 µM at Prothrombin and over 100 µM on Trypsin. Besides, the IC50 in test [1] was over 300 µM.
Take `Nc1ncc(C(=O)NC[C@H]2CN(c3ccc(N4CCCC(C(=O)O)C4)cc3)C(=O)O2)s1.O=C(O)C(F)(F)F` (stereo partly specified): the Ki on Coagulation factor X is 47.5 µM; on Prothrombin it was over 100 µM; at Trypsin it was over 100 µM. Further, the IC50 in test [1] was over 300 µM.
Take `CCOC(=O)C1CCCCN1c1ccc(N2C[C@H](CNC(=O)c3cnc(N)s3)OC2=O)cc1.O=C(O)C(F)(F)F` (stereo partly specified): the inhibition constant Ki at Coagulation factor X is 28.7 µM; at Prothrombin, over 100 µM; on Trypsin it was over 100 µM. The compound also displayed an IC50 in test [1] of over 300 µM.
Regarding `CCOC(=O)C1CCN(c2ccc(N3C[C@H](CNC(=O)c4cnc(N)s4)OC3=O)cc2)C(=O)C1.O=C(O)C(F)(F)F` (stereo partly specified), the figures for the inhibition constant (Ki) at Coagulation factor X, at Prothrombin and on Trypsin were 38.2 µM, over 100 µM and over 100 µM, respectively. For the same compound, the IC50 in test [1] was over 300 µM.
`CCOC(=O)C1(C)CCCN(c2ccc(N3C[C@H](CNC(=O)c4cnc(N)s4)OC3=O)cc2)C1=O.O=C(O)C(F)(F)F` (stereo partly specified): the figures for the Ki at Coagulation factor X, on Prothrombin and at Trypsin were 55.6 µM, over 100 µM and over 100 µM, respectively. In addition, the IC50 in test [1] was over 300 µM.
Regarding `CC1(C(=O)O)CCCN(c2ccc(N3C[C@H](CNC(=O)c4cnc(N)s4)OC3=O)cc2)C1=O.O=C(O)C(F)(F)F` (stereo partly specified), the Ki was 11.2 µM at Coagulation factor X, over 100 µM on Prothrombin and over 100 µM on Trypsin. In addition, the IC50 in test [1] is over 300 µM.
For the compound `O=C(NC[C@H]1CN(c2ccc(N3CCC(C(=O)O)CC3)cc2)C(=O)O1)c1ccc(-c2noc(=O)[nH]2)cc1`, the inhibition constant (Ki) at Coagulation factor X, at Prothrombin and on Trypsin was over 100 µM each time. Besides, the IC50 in test [1] was found to be 16 µM.
For the compound `O=C(NC[C@@H]1CN(c2ccc(N3CCC(C(=O)O)CC3)cc2)C(=O)O1)c1ccc(-c2noc(=O)[nH]2)cc1`, the Ki on Coagulation factor X, at Prothrombin and on Trypsin was over 100 µM each time. For the same compound, the IC50 in test [1] worked out at 0.87 µM.
As for `O=C(O)C1CCN(c2ccc(N3C[C@H](CNCc4ccc(-c5noc(=O)[nH]5)cc4)OC3=O)cc2)CC1`, the Ki on Coagulation factor X, on Prothrombin and at Trypsin was over 100 µM in each case. Further, the IC50 in test [1] is 0.89 µM.
On to `O=C(O)C1CCN(c2ccc(N3C[C@@H](CNCc4ccc(-c5noc(=O)[nH]5)cc4)OC3=O)cc2)CC1`, for which the Ki at Coagulation factor X was 94.8 µM; on Prothrombin it was over 100 µM; at Trypsin it was over 100 µM. The same compound displayed an IC50 in test [1] of 0.26 µM.
Regarding `CC(=O)O.CCOC(=O)C1CCN(c2ccc(N3C[C@H](CNC(=O)c4ccc(C(=N)N)cc4)OC3=O)cc2)CC1`, the Ki at Coagulation factor X was over 100 µM; at Prothrombin it was over 100 µM; on Trypsin, 5.65 µM. The compound also yielded an IC50 in test [1] of 14 µM.
With `CC(=O)O.CCOC(=O)C1CCN(c2ccc(N3C[C@@H](CNC(=O)c4ccc(C(=N)N)cc4)OC3=O)cc2)CC1`, the results for the Ki at Coagulation factor X, at Prothrombin and at Trypsin were over 100 µM, over 100 µM and 3.06 µM, respectively. Further, the IC50 in test [1] worked out at 96 µM.
Regarding `CC(=O)O.CCOC(=O)C1CCN(c2ccc(N3C[C@H](CNCc4ccc(C(=N)N)cc4)OC3=O)cc2)CC1`, the Ki was 34.3 µM on Coagulation factor X, over 100 µM at Prothrombin and 2.17 µM at Trypsin. The compound also returned an IC50 in test [1] of 55 µM.
Take `CC(=O)O.CCOC(=O)C1CCN(c2ccc(N3C[C@@H](CNCc4ccc(C(=N)N)cc4)OC3=O)cc2)CC1`: the Ki at Coagulation factor X was 25.6 µM; on Prothrombin, over 100 µM; on Trypsin it was 6.59 µM. The same compound gave an IC50 in test [1] of 35 µM.
In the case of `CC(=O)O.N=C(N)c1ccc(C(=O)NC[C@H]2CN(c3ccc(N4CCC(C(=O)O)CC4)cc3)C(=O)O2)cc1`, the Ki was 43 µM on Coagulation factor X, over 100 µM on Prothrombin and 8.95 µM at Trypsin. The same compound yielded an IC50 in test [1] of 12 µM.
In the case of `CC(=O)O.N=C(N)c1ccc(C(=O)NC[C@@H]2CN(c3ccc(N4CCC(C(=O)O)CC4)cc3)C(=O)O2)cc1`, the Ki at Coagulation factor X was 62.9 µM; on Prothrombin it was over 100 µM; on Trypsin it was 3.79 µM. For the same compound, in test [1], the IC50 was 4.7 µM.
As to `CC(=O)O.N=C(N)c1ccc(CNC[C@H]2CN(c3ccc(N4CCC(C(=O)O)CC4)cc3)C(=O)O2)cc1`, the figures for the Ki on Coagulation factor X, at Prothrombin and at Trypsin were 54.1 µM, 53 µM and 17.8 µM, respectively. In test [1], this compound registered an IC50 of 2.2 µM.
On the same counts, the results for `CCOC(=O)C1CCN(c2ccc(N3C[C@H](CNC(=O)c4ccc(Cl)c(N)c4)OC3=O)cc2)CC1` are 10.8 µM, over 100 µM, over 100 µM and over 300 µM.
With `CCOC(=O)C1CCN(c2ccc(N3C[C@@H](CNC(=O)c4ccc(Cl)c(N)c4)OC3=O)cc2)CC1`, the Ki on Coagulation factor X was 82.3 µM; at Prothrombin, over 100 µM; at Trypsin it was over 100 µM. This compound showed an IC50 in test [1] of over 300 µM.
As to `Nc1cc(C(=O)NC[C@H]2CN(c3ccc(N4CCC(C(=O)O)CC4)cc3)C(=O)O2)ccc1Cl`, the Ki was 37 µM at Coagulation factor X, over 100 µM on Prothrombin and over 100 µM at Trypsin. In test [1], this compound gave a 50% inhibitory concentration (IC50) of 25.8 µM.
As to `Nc1cc(C(=O)NC[C@@H]2CN(c3ccc(N4CCC(C(=O)O)CC4)cc3)C(=O)O2)ccc1Cl`, the Ki is 57.7 µM at Coagulation factor X, over 100 µM on Prothrombin and over 100 µM at Trypsin. Further, the IC50 in test [1] stood at 12.8 µM.
With `O=C(NC[C@H]1CN(c2ccc(N3CCC(C(=O)O)CC3)cc2)C(=O)O1)c1ccc(Cl)c(-c2noc(=O)[nH]2)c1`, the Ki at Coagulation factor X is 89.7 µM; on Prothrombin, over 100 µM; at Trypsin, over 100 µM. In test [1], this compound came in with an IC50 of 15.3 µM.

Usually IC50 stands for the midpoint of a concentration-inhibition curve. A high value points to a need for much substance. By Ki is commonly meant a measure of affinity in units of concentration, obtained from inhibition or displacement. Low readings indicate a stronger hold on the target, high ones a looser hold on the target.
